Reference: ChEMBL document CHEMBL4842312, “Phenoxazine nucleoside derivatives with a multiple activity against RNA and DNA viruses” (Eur J Med Chem, 2021)

Key:
[1] = tested on: SARS-CoV-2; assay: Antiviral activity against SARS COV-2 infected in monkey vero cells assessed as reduction in virus-induced cytopathic effect preincubated with virus for 1 hr followed by cell infection and measured after 5 days by microscopic analysis; assay type: functional, organism-based; conditions: Severe acute respiratory syndrome coronavirus 2, Vero
[2] = tested on: Human alphaherpesvirus 3; assay: Antiviral activity against thymidine kinase deficient Varicella zoster virus; assay type: functional, organism-based
Procedure, shortened: (§1)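 Confluent HEL cultures received 100 CCID50 or 20 PFU of virus, with 2 h adsorption before inoculum removal. Cells were then incubated with compound from 100 μM downward. Cytopathicity or plaques were scored once untreated infected controls reached completion.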

[3] = Cytotoxicity in pig PEK cells assessed as reduction in cell viability measured after 5 days by resazurin dye based assay; design: species or system Sus scrofa, Kidney; conditions: 120 h, time 5 day
Procedure, shortened: (§2)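 Cells (about 10⁵/well, 5% FBS) were added to two-fold compound dilutions (eight concentrations from 100 μM; DMSO control) and held 5 days at 36.5 °C in CO2. Medium was then replaced with resazurin (25 μg/mL) for 4 h and stopped with SDS. Fluorescence was read at Ex 525 / Em 580–640 nm, with background wells without resazurin subtracted. Done in two replicates; CC50 calculated.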

[4] = tested on: Respiratory syncytial virus; assay: Antiviral activity against Respiratory syncytial virus assessed as reduction in virus-induced cytopathic effect by MTS assay; assay type: functional, organism-based; conditions: human respiratory syncytial virus
[5] = tested on: Vero; assay: Cytotoxicity in African green monkey Vero cells assessed as reduction in cell viability measured after 5 days by resazurin dye based assay; conditions: chlorocebus sabaeus, vero, 120 h; time 5 day; procedure, shortened: as §2
[6] = tested on: Omsk hemorrhagic fever virus; assay: Antiviral activity against Omsk hemorrhagic fever virus infected in pig PEK cells assessed as reduction in virus plaque formation preincubated with virus for 1 hr followed by cell infection and measured after 1 hr by crystal violet staining based assay; assay type: functional, organism-based
[7] = tested on: HEp-2; assay: Cytotoxicity in human Hep2 cells assessed as reduction in cell viability measured after 3 days by beckman coulter counting method; assay type: functional; conditions: HEp-2, 72 h, time 3 day
Procedure, shortened: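 Hep2 cells seeded at 5 × 10³ cells/well and allowed to grow 24 h, then exposed to compound dilutions starting at 100 μM for 3 days at 37 °C. Cell number measured by Coulter counter.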

[8] = tested on: Influenza A virus; assay: Antiviral activity against Influenza A virus (H1N1) infected in MDCK cells assessed as reduction in cytopathic effect preincubated with cells for 1 hrs followed by viral addition and measured after 24 hrs by Reed-Muench method; assay type: functional, organism-based
Procedure, shortened: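 MDCK monolayers were pre-incubated 1 h at 37 °C with 3-fold compound dilutions (from 2 mg/mL DMSO stock), then infected at MOI 1 for 24 h. Supernatant yield was titrated by 10-fold dilutions on fresh MDCK for 72 h. Titre was read by hemagglutination with 1% chicken erythrocytes and calculated by Reed-Muench as TID50 per 100 μL.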

[9] = tested on: Powassan virus; assay: Antiviral activity against Powassan virus infected in pig PEK cells assessed as reduction in virus plaque formation preincubated with virus for 1 hr followed by cell infection and measured after 1 hr by crystal violet staining based assay; assay type: functional, organism-based
[10] = tested on: Human betaherpesvirus 5; assay: Antiviral activity against Human cytomegalovirus AD169; assay type: functional, organism-based; conditions: Human betaherpesvirus 5, AD169; procedure, shortened: as §1
[11] = tested on: Human betaherpesvirus 5; assay: Antiviral activity against Human cytomegalovirus Davis; assay type: functional, organism-based; conditions: Human betaherpesvirus 5, Davis; procedure, shortened: as §1
[12] = tested on: Tick-borne encephalitis virus; assay: Antiviral activity against Tick-borne encephalitis virus infected in pig PEK cells assessed as reduction in virus plaque formation preincubated with virus for 1 hr followed by cell infection and measured after 1 hr by crystal violet staining based assay; assay type: functional, organism-based
[13] = Selectivity index, ratio of CC50 for pig PEK cells to EC50 for Antiviral activity against Tick-borne virus encephalitis infected in pig PEK cells; assay type: toxicity, cell-based; conditions: read-out: Ratio CC50/EC50
[14] = tested on: Human alphaherpesvirus 3; assay: Antiviral activity against thymidine kinase positive Varicella zoster virus; assay type: functional, organism-based; procedure, shortened: as §1
[15] = tested on: Chikungunya virus; assay: Antiviral activity against Chikungunya virus infected in African green monkey Vero cells assessed as reduction in virus plaque formation preincubated with virus for 1 hr followed by cell infection and measured after 1 hr by crystal violet staining based assay; assay type: functional, organism-based
[16] = Selectivity index, ratio of CC50 for pig PEK cells to EC50 for Antiviral activity against Omsk hemorrhagic fever virus infected in pig PEK cells; assay type: toxicity, cell-based; conditions: read-out: Ratio CC50/EC50
[17] = tested on: MDCK; assay: Cytotoxicity in dog MDCK cells assessed as reduction in cell viability measured after 3 days by beckman coulter counting method; assay type: cell-based, Canis lupus familiaris; conditions: mdck, 72 h, time 3 day
Procedure, shortened: (§3)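 Cells were seeded at 5 × 10³/well, grown 24 h, then exposed to compound from 100 μM downward for 3 days at 37 °C. Cell number was counted with a Coulter counter.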

[18] = Selectivity index, ratio of CC50 for African green monkey Vero cells to EC50 for Antiviral activity against Chikungunya virus infected in African green monkey Vero cells; assay type: toxicity; conditions: read-out: Ratio CC50/EC50
[19] = tested on: HEL; assay: Cytotoxicity against human HEL cells assessed as reduction in cell viability measured after 3 days by beckman coulter counting method; assay type: cell-based; conditions: 72 h, time 3 day; procedure, shortened: as §3
[20] = Selectivity index, ratio of CC50 for human HEL cells to EC50 for antiviral activity against thymidine kinase positive Varicella zoster virus; assay type: toxicity; conditions: read-out: Ratio CC50/EC50
[21] = Selectivity index, ratio of CC50 for pig PEK cells to EC50 for Antiviral activity against Powassan virus infected in pig PEK cells; assay type: toxicity, cell-based; conditions: read-out: Ratio CC50/EC50
[22] = Selectivity index, ratio of CC50 for human HEL cells to EC50 for antiviral activity against thymidine kinase deficient Varicella zoster virus; assay type: toxicity; conditions: read-out: Ratio CC50/EC50

SMILES	EC50 [1] [µM]	EC50 [2] [µM]	CC50 [3] [µM]	EC50 [4] [µM]	CC50 [5] [µM]	CC50 [7] [µM]	EC50 [8] [µM]	EC50 [9] [µM]	EC50 [10] [µM]	EC50 [11] [µM]	EC50 [12] [µM]	selectivity ratio [13]	EC50 [14] [µM]	EC50 [15] [µM]	CC50 [17] [µM]	selectivity ratio [18]	CC50 [19] [µM]	selectivity ratio [21]	other results
O=c1nc2c(cn1COCCO)Oc1ccccc1N2	> 100	> 100	> 100	> 100	> 100	> 100	25	> 50	> 100	> 100	23.6	> 4	> 100	28	> 100	> 3	> 100	–	EC50 [6]: 7.2 µM; selectivity ratio [16]: > 13
COc1ccc(C(OC[C@H]2O[C@@H](n3cc4c(nc3=O)Nc3c(OCCN)cccc3O4)[C@H](O)[C@@H]2O)(c2ccccc2)c2ccc(OC)cc2)cc1	> 100	–	–	–	> 100	–	–	–	–	–	–	–	–	–	–	–	–	–	–
CCCCCCCCOc1ccc2c(c1)N(C)c1nc(=O)n([C@H]3C[C@H](O)[C@@H](CO)O3)cc1O2	> 100	> 100	> 100	> 100	> 100	> 100	104	13.3	> 100	> 100	22	> 4	8.7	23.8	> 100	> 4	> 100	> 7	selectivity ratio [20]: 74
Nc1onc(C(=O)OCC23CC4CC(CC(C4)C2)C3)c1CCc1ccccc1	–	–	> 100	–	–	–	–	15	–	–	4	–	–	–	–	–	–	–	EC50 [6]: 15 µM
CCC(CC)O[C@@H]1C=C(C(=O)O)C[C@H](N)[C@H]1NC(C)=O [OSELTAMIVIR CARBOXYLATE]	–	–	–	–	–	–	2.9	–	–	–	–	–	–	–	> 100	–	–	–	–
COc1ccc(C(OC[C@H]2O[C@@H](n3cc4c(nc3=O)Nc3c(OCCN)cccc3O4)C[C@@H]2O)(c2ccccc2)c2ccc(OC)cc2)cc1	> 100	–	–	–	> 100	–	–	–	–	–	–	–	–	–	–	–	–	–	–
CCCCCCCCCOc1ccc2c(c1)Nc1nc(=O)n([C@H]3C[C@H](O)[C@@H](CO)O3)cc1O2	> 100	14.2	> 100	> 100	> 100	> 100	> 40	7.7	> 100	> 100	5.3	> 18	0.2	7.4	> 100	> 13	> 100	> 13	selectivity ratio [22]: > 8; selectivity ratio [20]: > 500
NCCOc1cccc2c1Nc1nc(=O)n([C@@H]3O[C@H](CO)[C@@H](O)[C@H]3O)cc1O2	2.52	–	–	–	2.92	–	–	–	–	–	–	–	–	–	–	–	–	–	–
CCCCCCCCCOc1ccc2c(c1)Nc1nc(=O)n(COCCO)cc1O2	> 100	> 100	–	–	–	–	> 100	–	> 100	> 100	–	–	> 100	–	> 100	–	> 100	–	–
CN1c2ccccc2Oc2cn(COCCO)c(=O)nc21	> 100	> 100	> 100	> 100	> 100	> 100	33	13.5	> 100	> 100	16	> 6	> 100	15	> 100	> 6	> 100	> 7	EC50 [6]: 4.5 µM; selectivity ratio [16]: > 22
CCCCCCCCCOc1ccc2c(c1)N(C)c1nc(=O)n([C@H]3C[C@H](O)[C@@H](CO)O3)cc1O2	> 100	> 20	> 100	> 100	> 100	> 100	35	2.4	> 100	> 100	2.53	> 40	> 20	6.3	> 100	> 15	> 100	> 42	–
CN1c2ccccc2Oc2cn([C@H]3C[C@H](O)[C@@H](CO)O3)c(=O)nc21	> 100	> 100	> 100	> 100	> 100	> 100	–	> 50	> 100	> 100	40	–	> 100	> 50	> 100	–	> 100	–	–
NOCN1c2ccccc2Oc2cn([C@H]3C[C@H](O)[C@@H](CO)O3)c(=O)nc21	> 100	–	–	–	> 100	–	–	–	–	–	–	–	–	–	–	–	–	–	–
